Test results reported in PMC12318077 (Scientific Reports, 2025).

How the values were obtained:
L. tropica promastigotes = test: Promastigotes proliferation assessment by MTT assay; format: cell-based, Leishmania tropica; details: for IC50: 48 h
Cytotoxicity assay = format: cell-based; details: human, 5% suspension of human blood erythrocytes
Procedure, shortened: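 Test compound (25–426 µM) incubated with a 5% suspension of human blood erythrocytes at 37 °C for 3 h. 0.1% DMSO served as the negative control and 0.5% Triton X-100 as the positive control. Samples were spun at 1000 × g for 10 min, and released hemoglobin was read at 576 nm. Percent hemolysis was calculated and CC50 derived by linear interpolation. Triplicates, mean ± SD.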

Compound | IC50 (L. tropica promastigotes; L. tropica promastigotes, MTT, dose range 25–426 µM) [µM] | IC50 (L. tropica promastigotes; Leishmania tropica) [µM] | SI index (IC50/CC50 µM) (L. tropica promastigotes; ratio of hemolysis CC50 and L. tropica IC50) | CC50 at 3 h (Cytotoxicity assay) [µM]
5,5′,5″-(nitrilotris(ethane-2,1-diyl))tris(3-(4-ethylphenyl)-1,3,5-thiadiazinane-2-thione) [Compound T24] | 26.9 |  |  | 
C[C@@H]1[C@H](O)[C@@H](C)/C=C/C=C/C=C/C=C/C=C/C=C/C=C/[C@H](O[C@@H]2O[C@H](C)[C@@H](O)[C@H](N)[C@@H]2O)C[C@@H]2O[C@](O)(C[C@@H](O)C[C@@H](O)[C@H](O)CC[C@@H](O)C[C@@H](O)CC(=O)O[C@H]1C)C[C@H](O)[C@H]2C(=O)O [Amp-B, Amphotericin B, reference compound] |  | 15.7 | 0.18 | 
CCCCN1CN(CC(=O)O)CSC1=S [BG, 2-(5-Butyl-6-thioxo-1,3,5-thiadiazinan-3-yl) acetic acid] |  |  |  | 376
Cc1cc(C)c(N2CSC(=S)N(CCN(CCN3CN(c4c(C)cc(C)cc4C)CSC3=S)CCN3CN(c4c(C)cc(C)cc4C)CSC3=S)C2)c(C)c1 [Compound T25, 3,3′,3″-(nitrilotris(ethane-2,1-diyl))tris(5-mesityl-1,3,5-thiadiazinane-2-thione)] |  | 27.7 |  | 89.7
CCCN1CN(CC(=O)O)CSC1=S [PG, 2-(5-propyl-6-thioxo-1,3,5-thiadiazinan-3-yl)acetic acid] |  | 82.8 |  | 402
